From ChEMBL document CHEMBL1123363, “(5-Amino-1,3-dimethyl-1H-pyrazol-4-yl)(2-fluorophenyl)methanones . A series of novel potential antipsychotic agents” (J Med Chem, 1986)
One block for each molecule: values may come before it. The source made the active and inactive calls. No cut-off for these calls is given here.

Tests used:
Rattus norvegicus [1] = experiment: Compound was tested for its effect on Dopamine turnover in rat at dose of 64 mg/kg ip; type: functional; conditions: route intraperitoneal
Method in brief: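 Rats were given compound or vehicle ip 30 min before α-methyl-p-tyrosine (250 mg/kg ip) and killed 4 h later. Brain NE and DA were measured spectrofluorometrically, with at least five determinations per value, and expressed as % of vehicle-treated levels ± SEM.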

[2] = biological target: Serotonin 2 (5-HT2) receptor (Rattus norvegicus, UniProt P30994+P08909+P14842); experiment: Binding affinity towards 5-hydroxytryptamine 2 receptor in rat brain using [3H]spiroperidol; type: tissue-based
Method in brief: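 Serotonin-2 sites in rat cerebral cortex membranes (male Long-Evans, 150–250 g) with [3H]spiroperidol at 0.2 nM final. (+)-Butaclamol at 1.0 μM final was the reference. IC50 from four or five concentrations by nonlinear curve fitting.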

Rattus norvegicus [3] = experiment: Suppression of conditional avoidance after peroral administration; type: functional; conditions: po
Method in brief: (§1)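 Fasted male Wistar rats (150–250 g) were trained to jump to a platform at a buzzer to avoid grid shock (1.1 mA/s). After oral dosing they were tested every 20 min for 6 h over 19 trials, 10 rats per dose, each rat used once. Peak effect was the mean of the four consecutive trials with the largest effect, computed from response latency. ED50 read graphically from at least three doses.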

Dopamine receptor = experiment: Binding affinity against dopamine receptor using [3H]- haloperidol in rat brain; type: tissue-based
Method in brief: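 Nonspecific binding defined with (+)-butaclamol at 0.1 μM final. IC50 fitted by nonlinear curve fit from four or five concentrations in triplicate.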

Rattus norvegicus [4] = experiment: Compound was tested for its antagonized affect on the accumulation of the brain dopamine induced by butyrolactone (GBL) at 25 mg/kg after intraperitoneal administration; type: functional; set-up: scale not given: the % may be the effect or the level left
Method in brief: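 Rats received test compound ip 30 min before γ-butyrolactone (750 mg/kg ip) and were killed 1 h after GBL. Dopamine in brain minus brain stem and cerebellum (four to six rats) was measured spectrofluorometrically and expressed as % of the GBL-treated group.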

Rattus norvegicus [5] = experiment: Inhibition of conditional avoidance in rats after peroral administration; type: functional; conditions: po; method in brief: as §1
Rattus norvegicus [6] = experiment: Compound was tested for serum prolactin assay method in rats at 10 mg/kg dose after peroral administration; type: functional; conditions: route oral
Method in brief: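 Seven-week-old male Sprague–Dawley rats, five per group, were dosed orally and killed by decapitation 1 h later. Serum prolactin from trunk blood was measured by radioimmunoassay with [125I]-PRL and expressed as % of control (mean ± SEM).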

[7] = biological target: T1, Adrenergic receptor alpha-2 (Rattus norvegicus, UniProt P22086+P19328+P22909); experiment: Binding affinity against the alpha-2 adrenergic receptor using [3H]- clonidine; type: protein assay
T1 sequence (P22086 whole entry): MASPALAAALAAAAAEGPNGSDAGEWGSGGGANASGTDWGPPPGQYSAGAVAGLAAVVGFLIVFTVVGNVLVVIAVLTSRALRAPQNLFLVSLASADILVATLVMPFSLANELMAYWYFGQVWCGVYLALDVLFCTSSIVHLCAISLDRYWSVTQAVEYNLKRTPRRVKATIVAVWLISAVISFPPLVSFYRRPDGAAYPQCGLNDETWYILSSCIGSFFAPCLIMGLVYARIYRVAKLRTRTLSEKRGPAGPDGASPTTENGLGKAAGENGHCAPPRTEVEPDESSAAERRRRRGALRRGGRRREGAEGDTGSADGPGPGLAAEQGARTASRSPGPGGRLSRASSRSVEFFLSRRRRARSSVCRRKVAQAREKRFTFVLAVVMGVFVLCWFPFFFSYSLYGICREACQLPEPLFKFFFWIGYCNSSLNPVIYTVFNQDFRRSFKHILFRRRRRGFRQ
T1 sequence (P19328 whole entry): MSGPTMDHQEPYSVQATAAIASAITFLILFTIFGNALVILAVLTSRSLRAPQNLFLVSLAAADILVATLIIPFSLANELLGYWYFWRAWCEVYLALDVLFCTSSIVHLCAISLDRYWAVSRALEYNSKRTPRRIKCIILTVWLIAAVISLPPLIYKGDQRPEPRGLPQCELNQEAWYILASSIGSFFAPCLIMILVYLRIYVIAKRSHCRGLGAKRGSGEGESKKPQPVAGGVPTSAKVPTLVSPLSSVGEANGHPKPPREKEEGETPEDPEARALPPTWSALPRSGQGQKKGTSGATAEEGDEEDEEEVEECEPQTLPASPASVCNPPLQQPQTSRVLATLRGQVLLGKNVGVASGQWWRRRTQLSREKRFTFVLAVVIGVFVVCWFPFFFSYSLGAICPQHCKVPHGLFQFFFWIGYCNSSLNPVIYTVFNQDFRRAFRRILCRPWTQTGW
T1 sequence (P22909 whole entry): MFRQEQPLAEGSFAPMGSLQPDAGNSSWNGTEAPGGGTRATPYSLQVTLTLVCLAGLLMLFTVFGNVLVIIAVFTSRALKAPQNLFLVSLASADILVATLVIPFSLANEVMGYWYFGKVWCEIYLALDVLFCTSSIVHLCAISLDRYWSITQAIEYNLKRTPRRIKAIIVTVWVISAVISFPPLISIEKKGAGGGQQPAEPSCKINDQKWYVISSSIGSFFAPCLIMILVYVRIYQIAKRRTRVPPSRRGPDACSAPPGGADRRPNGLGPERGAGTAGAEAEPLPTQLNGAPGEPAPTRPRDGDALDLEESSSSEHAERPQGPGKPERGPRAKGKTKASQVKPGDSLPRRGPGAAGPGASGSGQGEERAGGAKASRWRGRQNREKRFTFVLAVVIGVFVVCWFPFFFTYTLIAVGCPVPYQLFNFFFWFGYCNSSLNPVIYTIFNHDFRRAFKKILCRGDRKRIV
Method in brief: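 α2 sites in rat cerebral cortex membranes (male Long-Evans, 150–250 g) labelled with [3H]clonidine at 0.4 nM final. (-)-Norepinephrine at 10 μM final was the reference. IC50 from four or five concentrations by nonlinear fit.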

Rattus norvegicus [8] = organism: Rattus norvegicus; experiment: Effective dose required for inhibition of conditional avoidance in rats; type: functional; method in brief: as §1
Rattus norvegicus [9] = organism: Rattus norvegicus; experiment: Compound was tested for its potential to produce clonic seizures in rats; + indicates compound is causing seizures; type: functional, organism-based
Method in brief: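 Any sign of seizure marked the compound as seizure-causing; the outcome was not quantified.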

IC50 [2]: > 10 µM
Structure (SMILES): Cc1nn(C)c(NC(=O)CNCCCN2CCCCC2C)c1C(=O)c1ccccc1F (stereo not given)
Control (Rattus norvegicus [1]): 96.6%
ED50 (Rattus norvegicus [3]): 43 mg/kg

IC50 (Dopamine receptor): > 10 µM
IC50 [7]: > 10 µM
Structure (SMILES): CCN(CC)CC(=O)Nc1c(C(=O)c2ccccc2F)c(C)nn1C
Control (Rattus norvegicus [4]): 85.5%
ED50 (Rattus norvegicus [5]): 18 mg/kg
Control (Rattus norvegicus [6]): 52.9%

Structure (SMILES): Cc1nn(C)c(N)c1C(=O)c1ccccc1F
ED50 (Rattus norvegicus [8]): 18 mg/kg
Clonic seizures (Rattus norvegicus [9]): Active
